The record followed here is ChEMBL document CHEMBL1132346, “New type of febrifugine analogues, bearing a quinolizidine moiety, show potent antimalarial activity against Plasmodium malaria parasite” (J Med Chem, 1999).

Where “and” joins values, the source holds several entries; their conditions need not be identical. Identical values can stand only once.

As usually defined, the EC50 is the midpoint of the concentration-response curve. Low values mean an effect from little substance, high ones a need for much substance. One may read the ED50 as the dose at which the effect has come halfway, by size or by number of responders. Read a low ED50 as an effect at a small dose.

Assay [1] relates to Plasmodium falciparum. As to the kind of experiment: In vitro antimalarial activity against chloroquine-sensitive Plasmodium falciparum FCR3. It is filed as functional, organism-based.
Assay [2] in a line: Selectivity is the ratio of antimalarial activity and cytotoxicity. It is filed as functional. An outline of the steps:
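Ratio of antimalarial activity to cytotoxicity, with cytotoxicity measured against FM3A mouse mammary cells.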

Assay [3] relates to FM3A. As to the kind of experiment: Compound was tested for cytotoxicity against FM3A mouse mammary cells. It is filed as functional, cell-based.
Assay [4] concerns Plasmodium falciparum. As to the kind of experiment: In vitro antimalarial activity against chloroquine-resistant Plasmodium falciparum K1. The assay is classed as functional, organism-based.
Assay [5] concerns Mus musculus. As to the kind of experiment: Compound was tested for antimalarial activity against mice (Mus musculus) malaria parasite Plasmodium berghei in vivo and the samples were administarted intraperitoneally. The assay is classed as functional. As to conditions: for ED50: ip.
The subject of assay [6] is Plasmodium berghei. As to the kind of experiment: In vivo antimalarial activity against Plasmodium berghei infected mice (Mus musculus) by intraperitoneal dose. It is filed as functional.
The test system of assay [7] is Mus musculus. Briefly: Compound was tested for antimalarial activity against mice (Mus musculus) malaria parasite Plasmodium berghei in vivo mice (Mus musculus) and the samples were administarted intraperitoneally. The assay is classed as functional.

Turning to `CC1(C)[C@H](n2cnc3ccccc3c2=O)C(=O)C[C@H]2[C@@H](O)CCCN21`, the EC50 in assay [1] was 2.8 nM; in assay [3], 2400 nM; in assay [4] it was 4.2 nM. The Selectivity in assay [2] was 857 and 571. Also, the median effective dose (ED50) in assay [5] was determined as 76 µmol/kg.
Regarding `CC1(C)[C@@H](n2cnc3ccccc3c2=O)C(=O)C[C@@H]2[C@@H](O)CCCN21`, the 50% effective concentration (EC50) in assay [1] is 1.6 nM; in assay [3], 380 nM; in assay [4], 3 nM. For the same molecule, the Selectivity in assay [2] is 238 and 127. Moreover, in assay [5], the ED90 worked out at 19.4 µM/kg. Further, in assay [5], the 50% effect level (ED50) was put at a dose of 7.3 µmol/kg.
Turning to `O=C(C[C@@H]1NCCC[C@H]1O)Cn1cnc2ccccc2c1=O` (single isomer, unassigned) [FEBRIFUGINE], the values for the half-maximal effective concentration (EC50) in assay [1], in assay [3] and in assay [4] were 0.7 nM, 170 nM and 1.2 nM, respectively. Further, in assay [2], the Selectivity was 243 and 142. Further, in assay [5], the ED90 is 5 µM/kg. For the same molecule, in assay [5], the 50% effect level (ED50) was put at a dose of 1 µmol/kg.
Molecule `C[C@@H]1CC[C@H]2[C@@H](C)C(=O)O[C@@H]3O[C@@]4(C)CC[C@@H]1[C@]32OO4` [ARTEMISININ] displayed an ED90 in assay [6] of 46 µM/kg. The 50% effect level in assay [6] (ip) (ED50) was put at a dose of 17.7 µmol/kg.
For `CCN(CC)CCCC(C)Nc1ccnc2cc(Cl)ccc12` (centres undefined) [CHLOROQUINE], the EC50 was 18 nM in assay [1], 32000 nM in assay [3] and 130 nM in assay [4]. The ED90 in assay [5] is 9.4 µM/kg. Further, the 50% effect level in assay [5] (ED50) was put at a dose of 4.7 µmol/kg.
Consider `O=c1c2ccccc2ncn1CC1(O)C[C@@H]2NCCC[C@@H]2O1` (some centres undefined) [ISOFEBRIFUGINE], for which the concentration for a half-maximal effect (EC50) in assay [1] was found to be 3.4 nM; in assay [3] it was 180 nM; in assay [4] it was 1.8 nM. In addition, the Selectivity in assay [2] is 53 and 100. The ED90 in assay [7] worked out at 5 µM/kg.
